Screening results from PubChem BioAssay.
Only some compounds are listed: those with a hit (about 3.4% of all), similar ones and a draw of the others.
JNK3 blocker – JNK3 kinase activity inhibitors, primary screen, biochemical, human, purified enzyme; HTS; inhibition, % at 8 µM; 60,000 compounds, 0.61% hits; AID 746, 2007; in the data active = inhibition above about 17%;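 also: 0% = DMSO and 100% = reference inhibitor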
MKP-1 inh – MKP-1 phosphatase inhibitors, primary screen, biochemical, in vitro; 65,000 compounds, 0.15% hits; Dual specificity protein phosphatase 1 (Homo sapiens), P28562; inhibition, %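 (compounds tested at a single concentration somewhere between 10 and 100 µM)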; recombinant MKP-1, OMFP hydrolysis fluorescence;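 active = inhibition above about 50%, limit read from the data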;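 also: 0% = DMSO max control wells and 100% = wells with enzyme stopped by NaOH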
Target sequence (P28562 whole entry, looked up): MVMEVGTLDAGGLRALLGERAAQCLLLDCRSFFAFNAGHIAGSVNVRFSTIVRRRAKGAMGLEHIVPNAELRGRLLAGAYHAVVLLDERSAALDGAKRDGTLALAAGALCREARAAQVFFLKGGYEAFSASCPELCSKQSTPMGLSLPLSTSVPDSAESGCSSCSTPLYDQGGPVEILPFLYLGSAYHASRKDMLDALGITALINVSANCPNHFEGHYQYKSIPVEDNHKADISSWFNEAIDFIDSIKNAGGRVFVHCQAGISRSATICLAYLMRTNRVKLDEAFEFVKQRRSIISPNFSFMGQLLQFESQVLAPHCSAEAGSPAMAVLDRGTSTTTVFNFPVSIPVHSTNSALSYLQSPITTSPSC
Cdc25B inh – inhibitors of Cdc25B phosphatase catalytic domain, primary screen, biochemical, OMFP fluorescence. recombinant Cdc25B, OMFP fluorescence Ex485/Em525. 65,000 compounds, 0.1% hits. inhibition, %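 (compounds tested at 10 µM final in the well)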. AID 368, 2006. M-phase inducer phosphatase 2 (Homo sapiens), P30305; in the data active = inhibition above about 50%
RORA act – activators of orphan receptor RORA, primary screen, cell-based, luminescence. 65,000 compounds, 1.5% hits. CHO-K1 Gal4-RORA LBD luciferase reporter; percent increase over mock-subtracted basal signal. Nuclear receptor ROR-alpha (Homo sapiens), P35398. activation, % at 10 µM;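 active = activation above the mean of all tested compounds plus 3 SD, cut at about 49% in these data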;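 also: 0% = DMSO-treated RORA cells and 100% = added signal equal to DMSO minus mock-transfected cells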
SF1 activator – activators of human SF-1, primary screen, cell-based, CHO-K1, Gal4-SF-1 LBD, luciferase luminescence | 65,000 compounds, 1.9% hits | CHO-K1 Gal4-SF-1 LBD luciferase reporter; % increase over DMSO SF-1-specific signal | activation, % at 10 µM | Steroidogenic factor 1 (Homo sapiens), Q13285;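 active = activation above the mean activation of all tested compounds plus 3 SD, cut at about 50% in these data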
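Material: CHO-K1 cells with Gal4–hSF-1 LBD chimera plus Gal4-driven luciferase / Input: 4,000 CHO-K1 cells per well / Incubation: compound exposure 20 h at 37 °C / Signal: luminescence read 15 min after SteadyLite luciferase reagent, after room-temperature equilibration / Read-out: percent activation versus DMSO / Benchmarks: DMSO negative control and −SF1 background wells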
Hsp90 block – tumor Hsp90 inhibitors, primary screen, cell lysate, fluorescence polarization, NCI-N417 lysate; Heat shock protein HSP 90-alpha (Homo sapiens), P07900; Cy3B-geldanamycin FP displacement; AID 429, 2006; inhibition, % at 30 µM; 64,000 compounds, 0.35% hits;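 active = inhibition above 50%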;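 also: 0% = tracer plus lysate wells and 100% = tracer alone without lysate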
Numbers without * were called inactive; . = no result given.

SMILES | JNK3 blocker | MKP-1 inh | Cdc25B inh | RORA act | SF1 activator | Hsp90 block
Cc1ccc(-c2cc(C(=O)NCc3ccco3)no2)cc1 | -1.1 | 26.8 | -12.8 | 32.2 | 47.8 | -10.5
Cc1cc(C(=O)CSc2nc3ccccc3o2)c(C)n1C1CC1 | -0.4 | -5.2 | -2.5 | 81.6* | 61.0* | -5.2
CCN(CC)CCC(=O)Nc1cc(OC)cc2cccnc12 | . | . | . | . | . | 6.1
CC1(C)NC(=O)N(CCCOc2ccc(Br)cc2Cl)C1=O | -6.1 | 10.6 | -8.1 | 18.7 | 64.9* | -0.2
O=C(CCn1cnc2ccccc2c1=O)Nc1ccc(S(=O)(=O)N2CCCCC2)cc1 | 20.2* | 5.1 | -9.5 | -9.1 | 6.6 | 2.8
COc1cccc(C(=O)c2sc(NC(C)C)nc2N)c1 | 17.2* | 19.2 | 4.3 | -57.4 | -35.8 | -3.7
C=CCn1c(C)cc(C(=O)CSc2nc3ccccc3o2)c1C | -0.2 | -0.5 | 5.1 | 10.0 | 40.1 | -3.5
CCOC(=O)c1cnc2c(cnn2CC)c1NN=C(C)C | . | . | . | . | . | -0.5
O=C(CSc1nnc(-c2ccco2)o1)NC1CCCCC1 | . | 12.4 | -18.0 | . | . | .
CC(C)Cn1c(=O)c(C2=NS(=O)(=O)c3ccccc3N2)c(O)c2ccccc21 | -7.4 | 13.5 | 7.9 | 11.3 | -7.4 | 3.7
O=C(Nc1ccccc1)N1CCSCC1 | -3.2 | 5.5 | -9.0 | 16.0 | -17.8 | 0.1
CCCn1c(C)cc(C(=O)CN2C(=O)c3ccccc3C2=O)c1C | 1.8 | 28.4 | -2.9 | 54.8* | 65.1* | 1.0
Cc1cc(C)c(C)c(OCC(=O)NCc2nc(-c3ccccc3)no2)c1 | 1.0 | 40.2 | -4.0 | -9.4 | -5.9 | -1.4
COc1cc(NCCCN)c2ncccc2c1 | . | . | . | . | . | -6.7
O=C1C(C=NCc2cccnc2)=C(O)c2ccccc21 | 28.4* | 0.7 | 2.0 | 53.0* | 45.1 | -3.4
N#CCC(=O)N1CCn2c1nc1ccccc12 | -2.4 | 3.8 | 6.8 | -17.3 | -14.6 | -5.7
CCCCCOc1ccc(NS(C)(=O)=O)cc1 | 4.0 | -21.8 | 5.4 | 63.7* | 31.9 | -1.0
Cn1c(-c2ccccc2)cnc1SCc1nc2ccccc2c(=O)[nH]1 | -0.8 | 7.9 | 0.6 | 29.4 | 68.9* | -3.6
O=S(=O)(c1cccc2c(I)cccc12)N1CCCNCC1 | . | . | . | . | . | 1.6
COc1ccc2nc(NC(=O)C(NS(=O)(=O)c3cccs3)C(C)C)sc2c1 (configuration not stated) | 3.8 | -7.5 | -10.1 | 6.4 | 1.0 | 1.4
CC1(C)CC(=O)C(C=Nc2ccc(O)cc2)=C(O)C1 | -1.3 | -9.5 | -10.5 | 35.5 | 51.4* | 3.1
Nc1ccc2ncccc2c1 | -0.1 | -21.5 | 3.1 | -27.0 | -12.8 | 70.4*
CC(=O)C(C(C)=O)c1c(Cl)c(O)c(O)c2c(C(=O)c3ccccc3)coc12 | -6.6 | 10.4 | 10.3 | -12.2 | 2.4 | 20.5
Cc1cc(C(=O)Nc2sc3c(c2C#N)CCC(C)C3)no1 (configuration not stated) | -2.5 | -2.4 | -7.6 | 53.0* | 96.8* | -11.1
Cc1ccc(C)c(N2CCN(c3ncnc4c3cnn4-c3ccccc3)CC2)c1 | -5.0 | 4.6 | -3.1 | 16.5 | -5.2 | -0.7
SMILES | JNK3 blocker | MKP-1 inh | Cdc25B inh | RORA act | SF1 activator | Hsp90 block
CCOc1ccc(N=CC2=C(O)CC(C)(C)CC2=O)cc1 | -8.1 | 2.3 | -12.0 | 15.2 | 68.0* | 1.4
CCC(C(=O)Nc1nnc(-c2ccco2)s1)c1ccccc1 (configuration not stated) | 3.3 | -7.9 | -2.1 | -30.1 | -3.7 | -4.1
Cc1ccc2nc(NC(=O)c3cccs3)sc2c1 | . | 1.1 | -13.9 | -13.9 | -40.7 | .
Cc1ccc(C(=O)/C=C/Nc2ccccc2C(N)=O)o1 | -1.4 | -1.5 | 4.8 | 34.5 | 63.2* | -21.8
CCOC(=O)Nc1ccc2c(C)cc(=O)oc2c1 | -5.5 | -4.5 | -41.4 | 53.1* | 55.6* | -5.0
O=C(Nc1ccc2c(c1)OCCO2)c1c(F)cccc1F | -1.4 | 10.1 | 0.0 | 47.2 | 56.0* | 2.7
CCOC(=O)c1cnn2c(C)cc(-c3ccc(F)cc3)nc12 | 5.6 | 12.2 | -2.7 | 67.7* | 27.9 | -2.5
CCc1nc(SCc2cccnc2)[nH]c(=O)c1C | -2.5 | -6.8 | -12.6 | -10.3 | -5.8 | 3.6
CCOC(=O)c1sc(NC(=O)CSc2nnc(-c3ccc(OC)cc3)n2CCOC)nc1C | 0.6 | 23.4 | -2.4 | 13.7 | -16.7 | 85.2*
